We go through 15 compounds from ChEMBL document CHEMBL3232836, “Discovery of 4-anilino α-carbolines as novel Brk inhibitors” (Bioorg Med Chem Lett, 2014).

In test [1] the target is Protein-tyrosine kinase 6 (Homo sapiens, UniProt Q13882). Description: Inhibition of Brk (unknown origin) using [gamma-33P]-ATP after 60 mins by scintillation counting.
Test [2] has as its target Mitogen-activated protein kinase 8 (Homo sapiens, UniProt P45983). Description: Inhibition of human JNK1.
For test [3], the target named is Serine/threonine-protein kinase 24 (Homo sapiens, UniProt Q9Y6E0). Briefly: Inhibition of human MST3. A digest of the protocol: (§1)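 Radiometric kinase assay in FlashPlates. Test compound was added from a 10% DMSO solution and ATP from an aqueous solution. The reaction was stopped with 2% (v/v) phosphoric acid, and plates were aspirated and washed with water or 0.9% NaCl. ³³Pi incorporation was read on a microplate scintillation counter.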

Test [4] in a line: Antiproliferative activity against human Hs 578T cells by sulfur rhodamine assay. Format: functional.
Test [5] in a line: Inhibition of human MARK5.
A further test concerns MCF7. Description: Antiproliferative activity against human MCF7 cells by sulfur rhodamine assay. Format: functional.
For a further test, the target named is Myotonin-protein kinase (Homo sapiens, UniProt Q09013). Description: Inhibition of human DMPK.
For test [6], the target named is RAC-alpha serine/threonine-protein kinase (Homo sapiens, UniProt P31749). Description: Inhibition of human AKT1.
The target of test [7] is RAC-gamma serine/threonine-protein kinase (Homo sapiens, UniProt Q9Y243). Description: Inhibition of human AKT3. In a few lines: as §1
The target in test [8] is Homeodomain-interacting protein kinase 2 (Homo sapiens, UniProt Q9H2X6). Briefly: Inhibition of human HIPK2.
Test [9] can be described thus: Antiproliferative activity against human BT549 cells by sulfur rhodamine assay. The test is classed as functional. The settings on record: BT-549.
The target of test [10] is Serine/threonine-protein kinase 26 (Homo sapiens, UniProt Q9P289). Description: Inhibition of human MST4.
Test [11] deals with Serine/threonine-protein kinase PAK 2 (Homo sapiens, UniProt Q13177). Briefly: Inhibition of human PAK2. In a few lines:
as §1

The target in test [12] is Homeodomain-interacting protein kinase 1 (Homo sapiens, UniProt Q86Z02). Description: Inhibition of human HIPK1.
Test [13] addresses Serine/threonine-protein kinase Nek1 (Homo sapiens, UniProt Q96PY6). Description: Inhibition of human NEK1.
In test [14] the target is Proto-oncogene tyrosine-protein kinase Src (Homo sapiens, UniProt P12931). Description: Inhibition of human Src.
For test [15], the target named is Mitogen-activated protein kinase 10 (Homo sapiens, UniProt P53779). Briefly: Inhibition of human JNK3.
In test [16] the target is Serine/threonine-protein kinase MARK1 (Homo sapiens, UniProt Q9P0L2). Briefly: Inhibition of human MARK1.
Test [17] addresses MAP kinase-activated protein kinase 5 (Homo sapiens, UniProt Q8IW41). Description: Inhibition of human MAPKAPK5.
Test [18] concerns the target Mitogen-activated protein kinase 1 (Homo sapiens, UniProt P28482). Description: Inhibition of human ERK2.
For test [19], the target named is Homeodomain-interacting protein kinase 3 (Homo sapiens, UniProt Q9H422). Briefly: Inhibition of human HIPK3.
The target of test [20] is RAC-beta serine/threonine-protein kinase (Homo sapiens, UniProt P31751). Description: Inhibition of human AKT2.
The target in test [21] is Glycogen synthase kinase-3 beta (Homo sapiens, UniProt P49841). Briefly: Inhibition of human GSK3beta.
In test [22] the target is Mitogen-activated protein kinase 3 (Homo sapiens, UniProt P27361). Description: Inhibition of human ERK1. A digest of the protocol: as §1
Test [23] has as its target Serine/threonine-protein kinase Nek2 (Homo sapiens, UniProt P51955). Description: Inhibition of human NEK2.
The target of test [24] is Serine/threonine-protein kinase PAK 1 (Homo sapiens, UniProt Q13153). Description: Inhibition of human PAK1.
For test [25], the target named is Serine/threonine-protein kinase PAK 3 (Homo sapiens, UniProt O75914). Briefly: Inhibition of human PAK3.
Test [26] deals with Calcium/calmodulin-dependent protein kinase type IV (Homo sapiens, UniProt Q16566). Description: Inhibition of human CAMK4.
In test [27] the target is MAP kinase-activated protein kinase 3 (Homo sapiens, UniProt Q16644). Description: Inhibition of human MAPKAPK3.
In test [28] the target is Serine/threonine-protein kinase pim-2 (Homo sapiens, UniProt Q9P1W9). Briefly: Inhibition of human PIM2.
Test [29] concerns the target Serine/threonine-protein kinase VRK1 (Homo sapiens, UniProt Q99986). Description: Inhibition of human VRK1.
The target of test [30] is Tyrosine-protein kinase JAK3 (Homo sapiens, UniProt P52333). Briefly: Inhibition of human JAK3. In a few lines: as §1
Test [31] deals with MAP/microtubule affinity-regulating kinase 3 (Homo sapiens, UniProt P27448). Briefly: Inhibition of human MARK3. A digest of the protocol:
as §1

Structures are written as SMILES.

Protein-tyrosine kinase 6, sequence (Q13882 whole entry): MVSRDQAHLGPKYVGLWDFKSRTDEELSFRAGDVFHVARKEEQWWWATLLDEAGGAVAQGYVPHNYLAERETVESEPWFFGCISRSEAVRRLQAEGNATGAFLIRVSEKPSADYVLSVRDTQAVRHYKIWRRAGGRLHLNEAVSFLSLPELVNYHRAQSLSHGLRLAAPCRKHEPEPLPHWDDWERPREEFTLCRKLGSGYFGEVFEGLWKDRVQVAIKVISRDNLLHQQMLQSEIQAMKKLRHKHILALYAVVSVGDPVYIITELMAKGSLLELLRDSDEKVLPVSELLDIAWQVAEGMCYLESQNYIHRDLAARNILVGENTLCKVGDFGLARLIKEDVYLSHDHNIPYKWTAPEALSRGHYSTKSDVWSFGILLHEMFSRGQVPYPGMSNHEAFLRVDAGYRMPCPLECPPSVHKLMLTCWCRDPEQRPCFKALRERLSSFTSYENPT
Mitogen-activated protein kinase 3, sequence (P27361 whole entry): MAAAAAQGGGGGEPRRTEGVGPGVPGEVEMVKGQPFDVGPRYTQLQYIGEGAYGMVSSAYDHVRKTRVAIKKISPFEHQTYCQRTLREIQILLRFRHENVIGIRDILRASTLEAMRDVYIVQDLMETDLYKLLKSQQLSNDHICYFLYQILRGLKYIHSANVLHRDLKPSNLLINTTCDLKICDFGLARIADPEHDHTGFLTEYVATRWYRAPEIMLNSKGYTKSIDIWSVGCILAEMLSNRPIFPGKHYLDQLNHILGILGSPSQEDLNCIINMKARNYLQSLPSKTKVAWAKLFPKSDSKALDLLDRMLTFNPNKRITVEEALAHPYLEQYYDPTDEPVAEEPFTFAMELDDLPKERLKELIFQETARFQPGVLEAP
RAC-gamma serine/threonine-protein kinase, sequence (Q9Y243 whole entry): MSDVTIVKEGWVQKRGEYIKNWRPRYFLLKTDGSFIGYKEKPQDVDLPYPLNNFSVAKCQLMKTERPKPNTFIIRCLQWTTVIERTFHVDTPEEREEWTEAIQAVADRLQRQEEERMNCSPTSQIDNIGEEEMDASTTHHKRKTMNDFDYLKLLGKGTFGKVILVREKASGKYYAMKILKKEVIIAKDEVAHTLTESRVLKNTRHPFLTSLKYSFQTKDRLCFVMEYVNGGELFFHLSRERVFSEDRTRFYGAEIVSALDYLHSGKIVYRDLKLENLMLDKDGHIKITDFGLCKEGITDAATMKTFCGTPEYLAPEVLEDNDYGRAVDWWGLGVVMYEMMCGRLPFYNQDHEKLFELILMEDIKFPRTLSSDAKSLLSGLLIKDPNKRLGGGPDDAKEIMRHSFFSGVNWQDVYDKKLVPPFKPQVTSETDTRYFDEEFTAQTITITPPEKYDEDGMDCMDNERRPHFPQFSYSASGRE
Tyrosine-protein kinase JAK3, sequence (P52333 whole entry): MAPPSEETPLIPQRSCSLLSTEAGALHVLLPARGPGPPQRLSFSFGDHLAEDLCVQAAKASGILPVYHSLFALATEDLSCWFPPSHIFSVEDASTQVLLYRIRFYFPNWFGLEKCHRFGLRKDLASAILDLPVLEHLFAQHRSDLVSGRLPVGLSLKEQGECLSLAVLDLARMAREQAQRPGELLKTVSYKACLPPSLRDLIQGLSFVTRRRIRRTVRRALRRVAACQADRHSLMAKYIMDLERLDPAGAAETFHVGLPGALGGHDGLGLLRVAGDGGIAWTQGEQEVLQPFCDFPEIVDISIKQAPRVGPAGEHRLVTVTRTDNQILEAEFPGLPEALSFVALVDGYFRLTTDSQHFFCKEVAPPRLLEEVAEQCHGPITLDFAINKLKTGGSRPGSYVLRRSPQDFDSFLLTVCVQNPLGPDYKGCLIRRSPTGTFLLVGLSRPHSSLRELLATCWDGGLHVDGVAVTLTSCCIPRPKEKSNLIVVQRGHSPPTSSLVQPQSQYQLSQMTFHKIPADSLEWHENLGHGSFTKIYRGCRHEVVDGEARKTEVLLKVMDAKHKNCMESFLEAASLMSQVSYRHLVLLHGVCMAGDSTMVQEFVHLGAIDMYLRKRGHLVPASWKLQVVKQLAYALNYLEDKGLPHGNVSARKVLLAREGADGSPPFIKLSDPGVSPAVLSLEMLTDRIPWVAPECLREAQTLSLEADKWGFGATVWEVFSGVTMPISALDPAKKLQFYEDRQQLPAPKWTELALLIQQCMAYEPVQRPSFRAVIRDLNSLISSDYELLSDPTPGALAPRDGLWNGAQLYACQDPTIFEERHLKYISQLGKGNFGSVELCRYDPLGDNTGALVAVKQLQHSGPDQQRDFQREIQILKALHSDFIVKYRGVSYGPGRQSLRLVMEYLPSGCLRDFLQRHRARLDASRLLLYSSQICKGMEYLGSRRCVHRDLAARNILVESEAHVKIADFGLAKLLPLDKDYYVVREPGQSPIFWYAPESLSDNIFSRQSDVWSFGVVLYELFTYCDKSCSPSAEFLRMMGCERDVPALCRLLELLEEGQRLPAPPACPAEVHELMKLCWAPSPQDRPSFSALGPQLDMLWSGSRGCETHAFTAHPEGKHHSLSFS
Serine/threonine-protein kinase 24, sequence (Q9Y6E0 whole entry): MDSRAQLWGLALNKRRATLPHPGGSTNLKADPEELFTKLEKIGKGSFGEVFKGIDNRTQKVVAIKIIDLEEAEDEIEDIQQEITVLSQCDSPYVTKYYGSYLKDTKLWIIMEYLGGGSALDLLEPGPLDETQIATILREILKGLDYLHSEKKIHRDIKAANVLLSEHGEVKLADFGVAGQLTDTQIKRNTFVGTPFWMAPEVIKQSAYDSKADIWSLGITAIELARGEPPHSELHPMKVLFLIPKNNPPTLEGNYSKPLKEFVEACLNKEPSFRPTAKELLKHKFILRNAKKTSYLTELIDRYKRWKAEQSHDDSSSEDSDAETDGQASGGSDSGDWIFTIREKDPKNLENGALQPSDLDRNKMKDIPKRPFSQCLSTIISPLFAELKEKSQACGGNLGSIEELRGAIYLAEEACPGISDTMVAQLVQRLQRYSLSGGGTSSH
Proto-oncogene tyrosine-protein kinase Src, sequence (P12931 2-536 limits assumed): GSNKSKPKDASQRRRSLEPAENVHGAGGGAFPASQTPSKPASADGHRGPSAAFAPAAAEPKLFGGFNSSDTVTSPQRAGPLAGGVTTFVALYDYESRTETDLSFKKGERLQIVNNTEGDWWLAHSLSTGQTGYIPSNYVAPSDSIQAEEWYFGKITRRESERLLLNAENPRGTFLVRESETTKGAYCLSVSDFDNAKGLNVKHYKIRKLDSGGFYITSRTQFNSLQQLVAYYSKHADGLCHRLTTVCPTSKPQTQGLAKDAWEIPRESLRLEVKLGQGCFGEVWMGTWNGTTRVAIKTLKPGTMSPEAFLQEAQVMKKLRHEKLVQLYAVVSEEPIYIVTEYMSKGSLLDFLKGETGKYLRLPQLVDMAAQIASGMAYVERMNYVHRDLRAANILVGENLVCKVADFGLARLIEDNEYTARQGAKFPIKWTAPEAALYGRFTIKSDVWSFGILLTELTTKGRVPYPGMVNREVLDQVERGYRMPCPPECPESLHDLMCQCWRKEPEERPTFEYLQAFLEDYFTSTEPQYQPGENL
Glycogen synthase kinase-3 beta, sequence (P49841 whole entry): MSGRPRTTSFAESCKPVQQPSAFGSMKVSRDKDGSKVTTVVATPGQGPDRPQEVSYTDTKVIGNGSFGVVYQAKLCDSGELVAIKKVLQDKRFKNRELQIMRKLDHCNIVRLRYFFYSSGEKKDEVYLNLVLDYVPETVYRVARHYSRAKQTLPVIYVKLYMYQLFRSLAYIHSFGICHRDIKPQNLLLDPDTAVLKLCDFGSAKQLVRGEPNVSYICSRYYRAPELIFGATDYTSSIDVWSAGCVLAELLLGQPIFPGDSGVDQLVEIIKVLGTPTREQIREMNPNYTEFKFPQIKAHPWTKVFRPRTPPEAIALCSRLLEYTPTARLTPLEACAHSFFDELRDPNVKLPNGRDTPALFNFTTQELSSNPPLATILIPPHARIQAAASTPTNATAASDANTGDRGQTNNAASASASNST
MAP kinase-activated protein kinase 5, sequence (Q8IW41 whole entry): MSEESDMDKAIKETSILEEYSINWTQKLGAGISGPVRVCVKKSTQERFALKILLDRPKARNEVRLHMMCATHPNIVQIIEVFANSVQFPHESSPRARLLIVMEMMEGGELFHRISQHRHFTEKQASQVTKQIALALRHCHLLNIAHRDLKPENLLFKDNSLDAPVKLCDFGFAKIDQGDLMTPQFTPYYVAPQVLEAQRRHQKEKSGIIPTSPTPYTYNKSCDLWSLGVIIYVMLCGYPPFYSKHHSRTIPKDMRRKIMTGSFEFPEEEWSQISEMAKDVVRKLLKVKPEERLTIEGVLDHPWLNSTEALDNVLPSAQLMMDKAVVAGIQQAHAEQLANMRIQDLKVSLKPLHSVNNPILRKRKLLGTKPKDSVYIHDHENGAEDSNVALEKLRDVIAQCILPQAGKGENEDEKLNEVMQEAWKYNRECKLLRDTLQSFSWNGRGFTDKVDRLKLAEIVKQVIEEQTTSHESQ
Serine/threonine-protein kinase 26, sequence (Q9P289 whole entry): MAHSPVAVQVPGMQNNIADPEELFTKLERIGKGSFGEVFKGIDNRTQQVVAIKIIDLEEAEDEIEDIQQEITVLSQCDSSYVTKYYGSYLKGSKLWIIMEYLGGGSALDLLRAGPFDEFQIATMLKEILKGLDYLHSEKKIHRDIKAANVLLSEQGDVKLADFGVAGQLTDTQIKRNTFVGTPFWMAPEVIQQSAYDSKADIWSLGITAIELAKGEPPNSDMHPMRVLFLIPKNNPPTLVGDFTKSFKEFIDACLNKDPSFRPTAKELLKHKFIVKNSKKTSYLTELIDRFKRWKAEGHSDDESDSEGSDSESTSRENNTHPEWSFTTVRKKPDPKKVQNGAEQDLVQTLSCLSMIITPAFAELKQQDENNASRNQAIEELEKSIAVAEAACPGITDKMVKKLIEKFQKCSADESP

Consider `Cc1ccccc1Nc1ccnc2[nH]c3ccccc3c12`, for which, in [1], the IC50 result was “Not Active”.

In the case of `Oc1cccc(Nc2ccnc3[nH]c4ccccc4c23)c1`, the IC50 (in [2]; in test [3]; in test [5]; at Myotonin-protein kinase; in test [6]; in test [7]) was above 10 µM throughout. Moreover, the IC50 is above 10 µM in test [8]; above 10 µM in test [10]; above 10 µM in test [11]; 0.00315 µM in test [1] (read-out: IC50); above 10 µM in test [12]; above 10 µM in test [13]. Also, the IC50 is 3.04 µM in test [14]; above 10 µM in test [15]; above 10 µM in [16]; above 10 µM in [17]; above 10 µM in test [18]; above 10 µM in test [19]. Further, the IC50 in test [20], in test [21], in test [22], in [23], in [24] and in [25] was above 10 µM each time. The IC50 in test [26], in test [27], in test [28], in test [29], in test [30] and in [31] was above 10 µM in each case. The GI50 in test [4] was determined as 1.02 µM; in the test with MCF7 it was 0.99 µM; in test [9], 1.58 µM.

Take `Clc1cccc(Nc2ccnc3[nH]c4ccccc4c23)c1`: the IC50 in test [1] (read-out: IC50) was determined as 0.00475 µM.

In the case of `Clc1ccc(Nc2ccnc3[nH]c4ccccc4c23)cc1`, the IC50 entry in [1] is listed as “Not Active”.

On to `FC(F)(F)c1cccc(Nc2ccnc3[nH]c4ccccc4c23)c1`, for which the IC50 in test [1] (read-out: IC50) was found to be 0.0594 µM.

In the case of `CSc1cccc(Nc2ccnc3[nH]c4ccccc4c23)c1`, in test [1], the IC50 entry is listed as “Not Active”.

As to `COc1cccc(Nc2ccnc3[nH]c4ccccc4c23)c1`, in test [1], the IC50 result was “Not Active”.

Take `CCOc1cccc(Nc2ccnc3[nH]c4ccccc4c23)c1`: the IC50 in [1] (read-out: IC50) stood at 0.155 µM.

Turning to `O=[N+]([O-])c1cccc(Nc2ccnc3[nH]c4ccccc4c23)c1`, the IC50 in test [1] (read-out: IC50) worked out at 0.00565 µM.

`COc1ccc(Nc2ccnc3[nH]c4ccccc4c23)cc1`: the IC50 in [1] (read-out: IC50) amounted to 0.19 µM.

As for `Cc1ccc(Nc2ccnc3[nH]c4ccccc4c23)cc1Cl`, the IC50 in test [1] (read-out: IC50) came to 0.0756 µM.

`Fc1ccc(Nc2ccnc3[nH]c4ccccc4c23)cc1Cl`: the GI50 in test [4] was 10.2 µM; in the test on MCF7, 8.12 µM; in test [9], above 100 µM. In addition, the IC50 in test [1] (read-out: IC50) is 0.0695 µM.

For the compound `Clc1cc(Cl)cc(Nc2ccnc3[nH]c4ccccc4c23)c1`, the IC50 in test [1] (read-out: IC50) is 0.0534 µM.

On to `COc1cc(Nc2ccnc3[nH]c4ccccc4c23)ccc1Br`, for which the half-inhibitory concentration (IC50) in test [1] (read-out: IC50) is 0.00441 µM.

With `CCOc1cc(Nc2ccnc3[nH]c4ccccc4c23)ccc1Br`, in test [1] (read-out: IC50), the IC50 came to 0.154 µM.

One may read the IC50 as the concentration needed to halve the response being measured. As a reminder, the GI50 is the concentration that inhibits growth by half. A higher GI50 goes with less potent growth inhibition.
